Laboratory results published in ChEMBL document CHEMBL1135105, “Design, synthesis and biochemical evaluation of AC ring mimics as novel inhibitors of the enzyme estrone sulfatase (ES)” (Bioorg Med Chem Lett, 2002).

Assays:
Steryl-sulfatase = biological target: T1, Steryl-sulfatase (Homo sapiens, UniProt P08842); assay: Compound was evaluated for its inhibitory activity against estrone sulfatase enzyme
T1 sequence (P08842 whole entry): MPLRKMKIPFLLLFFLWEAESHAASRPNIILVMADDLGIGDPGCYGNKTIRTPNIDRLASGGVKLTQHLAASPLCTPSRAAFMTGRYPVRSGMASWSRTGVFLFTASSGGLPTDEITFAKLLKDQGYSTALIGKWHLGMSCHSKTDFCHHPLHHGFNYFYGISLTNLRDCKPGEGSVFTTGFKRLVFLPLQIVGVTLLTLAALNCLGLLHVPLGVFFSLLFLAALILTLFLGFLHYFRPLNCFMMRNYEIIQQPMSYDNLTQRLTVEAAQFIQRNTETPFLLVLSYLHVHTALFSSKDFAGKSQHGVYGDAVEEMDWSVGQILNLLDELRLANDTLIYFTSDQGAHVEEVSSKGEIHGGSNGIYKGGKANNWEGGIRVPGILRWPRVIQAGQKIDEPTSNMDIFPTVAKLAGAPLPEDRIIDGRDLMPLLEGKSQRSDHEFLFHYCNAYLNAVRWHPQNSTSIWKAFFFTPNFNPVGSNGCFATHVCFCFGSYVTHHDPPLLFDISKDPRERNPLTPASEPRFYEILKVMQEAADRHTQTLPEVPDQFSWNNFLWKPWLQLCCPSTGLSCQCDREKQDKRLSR
How it was run: (§1)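 They are added to tubes holding [3H]estrone sulfate (300,000 dpm) and inhibitor, which was dried from ethanol under nitrogen. Incubation runs 20 min at 37 °C and is quenched with toluene. Radioactivity in the toluene extract is counted. Triplicates are run alongside no-inhibitor controls and boiled-microsome blanks.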

[1] = biological target: T2, Steryl-sulfatase (Homo sapiens) (UniProt P08842); assay: Compound was evaluated for its percent inhibition against the estrone sulfatase enzyme at a concentration of 5 uM
T2 sequence (whole entry): T1 sequence (P08842 whole entry)
How it was run: as §1, with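 “Placental microsomes, diluted to 115 µg/mL in 0.05 M Tris-HCl pH 7.2, are pre-warmed 5 min at 37 °C. They” for “They”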

[2] = Partition coefficient (logP); assay type: physicochemical; details: octanol/water
[3] = biological target: T2, Steryl-sulfatase (Homo sapiens); details: 10 uM

| SMILES | IC50 (Steryl-sulfatase) [uM tube-1] | inhibition [1] [%] | logP [2] | inhibition [3] [%] |
| --- | --- | --- | --- | --- |
| CCCCOC(=O)c1ccc(-c2ccc(OS(N)(=O)=O)cc2)cc1 | 5.8 | 48.4 | 4.38 |  |
| C[C@]12CC[C@@H]3c4ccc(OS(N)(=O)=O)cc4CCC3[C@@H]1CCC2=O (single isomer, unassigned) [EMATE] | 0.1 |  | 3.87 |  |
| CCCOC(=O)c1ccc(-c2ccc(OS(N)(=O)=O)cc2)cc1 | 3.5 | 60.5 | 3.99 |  |
| NS(=O)(=O)Oc1ccc2c3c(c(=O)oc2c1)CCCCC3 [IROSUSTAT] |  | 86.8 | 2.65 |  |
| NS(=O)(=O)Oc1ccc(-c2ccccc2)cc1 | 76.1 | 5.5 | 3.45 |  |
| N#Cc1ccc(-c2ccc(OS(N)(=O)=O)cc2)cc1 | 6.7 | 44.2 | 3.48 |  |
| Cc1cc(=O)oc2cc(OS(N)(=O)=O)ccc12 | 10 |  | 1.7 | 47.6 |
| COC(=O)c1ccc(-c2ccc(OS(N)(=O)=O)cc2)cc1 | 5.2 | 44.2 | 3.18 |  |
| CCOC(=O)c1ccc(-c2ccc(OS(N)(=O)=O)cc2)cc1 | 4.2 | 53.4 | 3.52 |  |
